Here are results for 2 compounds from ChEMBL document CHEMBL1148732, “New 2-arylpyrazolo[3,4-c]quinoline derivatives as potent and selective human A3 adenosine receptor antagonists. Synthesis, pharmacological evaluation, and ligand-receptor modeling studies” (J Med Chem, 2007).

A word on the pKi: it is −log10 of the Ki, conventionally taken in molar units. The pEC50 is −log10 of the EC50, conventionally taken in molar units.

pEC50, pKi: −log10 of the molar value.

One assay has as its target Adenosine receptor A2a (Homo sapiens, UniProt P29274). Kind of assay: Displacement of [3H]NECA from human adenosine A2A receptor expressed in CHO cells at 10 uM. Type of assay: cell-based. Background: Displacement assays read how much labelled ligand stays bound in the presence of the test substance.
Assay [1] has as its target T1, Adenosine receptor A1 (Homo sapiens) (UniProt P30542).
T1 sequence (whole entry): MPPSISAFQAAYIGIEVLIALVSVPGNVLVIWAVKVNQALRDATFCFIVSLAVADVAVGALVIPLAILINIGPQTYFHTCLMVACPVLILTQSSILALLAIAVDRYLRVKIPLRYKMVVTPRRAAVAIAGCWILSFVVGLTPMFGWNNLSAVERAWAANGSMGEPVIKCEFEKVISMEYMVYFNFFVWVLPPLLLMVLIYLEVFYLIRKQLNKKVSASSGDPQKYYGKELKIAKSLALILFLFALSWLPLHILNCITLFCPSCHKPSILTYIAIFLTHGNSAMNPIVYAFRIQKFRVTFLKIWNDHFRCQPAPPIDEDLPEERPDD
Nature of the assay: Displacement of [3H]DPCPX from human adenosine A1 receptor expressed in CHO cells at 10 uM. The assay is classed as cell-based.

Assay [2] concerns the target T2, Adenosine receptor A3 (Rattus norvegicus) (UniProt P28647).
T2 sequence (whole entry): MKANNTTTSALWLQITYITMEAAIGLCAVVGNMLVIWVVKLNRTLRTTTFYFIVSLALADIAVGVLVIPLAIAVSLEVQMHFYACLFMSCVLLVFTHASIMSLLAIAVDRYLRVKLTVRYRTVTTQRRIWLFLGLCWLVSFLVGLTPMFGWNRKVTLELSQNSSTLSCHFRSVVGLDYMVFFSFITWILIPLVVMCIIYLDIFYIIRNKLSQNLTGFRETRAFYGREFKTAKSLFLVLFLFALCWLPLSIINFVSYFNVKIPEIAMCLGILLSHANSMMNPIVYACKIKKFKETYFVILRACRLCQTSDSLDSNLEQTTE
Nature of the assay: Displacement of [3H](R)-PIA from Wistar rat adenosine A3 receptor at 1 uM. In outline: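 Rat testis membranes (0.1-0.2 mg protein) incubated with 4 nM [3H]-(R)-PIA and 150 nM DPCPX to block A1 sites. Buffer: 50 mM Tris/HCl pH 7.4, 1 mM EDTA, 10 mM MgCl2. Nonspecific binding defined with 15 µM (R)-PIA. Separation by filtration and scintillation counting. Result is % displacement at 1 µM.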

The target in the next assay is T3, Adenosine receptor A1 (Rattus norvegicus, UniProt P25099).
T3 sequence (P25099 whole entry): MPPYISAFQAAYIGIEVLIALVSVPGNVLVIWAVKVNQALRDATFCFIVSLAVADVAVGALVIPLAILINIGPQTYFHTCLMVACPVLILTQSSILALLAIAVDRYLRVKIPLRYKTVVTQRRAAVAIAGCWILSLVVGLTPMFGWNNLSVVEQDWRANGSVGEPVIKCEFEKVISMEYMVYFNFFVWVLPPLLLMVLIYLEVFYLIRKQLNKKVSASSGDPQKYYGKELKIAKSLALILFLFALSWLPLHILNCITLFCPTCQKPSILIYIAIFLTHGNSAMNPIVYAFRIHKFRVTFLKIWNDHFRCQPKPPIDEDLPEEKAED
Nature of the assay: Displacement of [3H]DPCPX from Wistar rat adenosine A1 receptor. In outline: (§1)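 Male Wistar rat cortex membranes (40-50 µg protein) incubated 180 min at 25 °C with 0.2-0.5 nM [3H]DPCPX. Buffer: 50 mM Tris/HCl, 2 mM MgCl2, pH 7.7. Run in triplicate. Nonspecific binding defined with 20 µM R-PIA. GF/C filtration; KD 0.51 nM.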

The target in assay [3] is Adenosine receptor A2a (Rattus norvegicus) (UniProt P30543). Nature of the assay: Displacement of [3H]CGS 21680 from Wistar rat adenosine A2A receptor at 10 uM.
For assay [4], the target named is T4, Adenosine receptor A3 (Homo sapiens, UniProt P0DMS8).
T4 sequence (P0DMS8 whole entry): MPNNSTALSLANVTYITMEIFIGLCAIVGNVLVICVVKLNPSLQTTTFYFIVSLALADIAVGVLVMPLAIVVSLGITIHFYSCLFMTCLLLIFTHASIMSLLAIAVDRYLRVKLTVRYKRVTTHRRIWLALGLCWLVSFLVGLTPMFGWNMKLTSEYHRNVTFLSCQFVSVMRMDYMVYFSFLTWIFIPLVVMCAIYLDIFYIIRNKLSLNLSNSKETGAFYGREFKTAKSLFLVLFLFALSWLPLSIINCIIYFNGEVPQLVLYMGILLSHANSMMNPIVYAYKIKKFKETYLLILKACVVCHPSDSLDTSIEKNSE
Nature of the assay: Antagonist activity at human adenosine A3 receptor expressed in CHO cells assessed as inhibition of NECA-induced cAMP accumulation. Type of assay: functional, cell-based. In outline: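 CHO cells stably expressing hA3 were plated and used after 48 h. They were preincubated 15 min at 37 °C with Ro 20-1724 (20 µM) and adenosine deaminase (1 U/mL). Compounds at several concentrations were then added with 100 nM NECA and 10 µM forskolin for 15 min at 37 °C. Lysis in 0.4 N HCl. cAMP was measured by competitive binding against [3H]cAMP (2 nM) with adrenal binding protein, 150 min at 4 °C. EC50 from sigmoid nonlinear regression.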
For orientation: Changes in cAMP serve as a functional read-out for many G protein-coupled receptors.

Assay [5] has as its target T4, Adenosine receptor A3. Kind of assay: Displacement of [125I]AB-MECA from human adenosine A3 receptor expressed in CHO cells. The assay is classed as cell-based. In outline: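 Five displacer concentrations, each in triplicate. IC50 by nonlinear regression, converted to Ki with Cheng-Prusoff. Means ± SEM of four separate assays.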
Assay [6] has as its target T2, Adenosine receptor A3 (Rattus norvegicus). Nature of the assay: Antagonist activity at adenosine A3 receptor in Wistar rat hippocampal slices by prevention of glucose deprivation-induced synaptic impairment assessed as synaptic recovery at 100 nM. The assay is classed as functional, tissue-based. On the set-up: scale not given: the % may be the effect or the level left. Particulars: Hippocampus. In outline:
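Male Wistar rat hippocampal slices (400 µm) superfused with oxygenated aCSF at 30-32 °C and 2 mL/min. CA1 fepsps were evoked from stratum radiatum. OGD was 7 min of glucose-free aCSF gassed with 95% N2-5% CO2. Antagonist (100 nM) was given from 10 min before until 5 min after OGD. Readout: fepsp amplitude at 15 min reperfusion as % of the 5-min pre-OGD baseline; n=5, one-way ANOVA with Newman-Keuls.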

For assay [7], the target named is T5, Adenosine receptor A1 (Rattus norvegicus) (UniProt P25099).
T5 sequence (whole entry): T3 sequence (P25099 whole entry)
Nature of the assay: Displacement of [3H]DPCPX from Wistar rat adenosine A1 receptor at 10 uM. In outline:
as §1

Adenosine receptor A2a (Rattus norvegicus), sequence (P30543 whole entry): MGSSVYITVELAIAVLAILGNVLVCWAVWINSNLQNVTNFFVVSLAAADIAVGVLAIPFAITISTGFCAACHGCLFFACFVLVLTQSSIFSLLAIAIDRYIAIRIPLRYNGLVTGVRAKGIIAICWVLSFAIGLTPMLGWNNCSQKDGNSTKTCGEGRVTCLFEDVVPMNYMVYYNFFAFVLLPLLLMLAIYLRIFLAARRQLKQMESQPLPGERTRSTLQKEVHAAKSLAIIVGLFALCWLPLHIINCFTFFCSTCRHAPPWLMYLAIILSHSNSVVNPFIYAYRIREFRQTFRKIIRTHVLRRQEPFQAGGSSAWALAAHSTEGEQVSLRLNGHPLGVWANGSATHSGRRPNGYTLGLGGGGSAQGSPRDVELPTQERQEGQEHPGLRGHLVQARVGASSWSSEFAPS
Adenosine receptor A2a, sequence (P29274 whole entry): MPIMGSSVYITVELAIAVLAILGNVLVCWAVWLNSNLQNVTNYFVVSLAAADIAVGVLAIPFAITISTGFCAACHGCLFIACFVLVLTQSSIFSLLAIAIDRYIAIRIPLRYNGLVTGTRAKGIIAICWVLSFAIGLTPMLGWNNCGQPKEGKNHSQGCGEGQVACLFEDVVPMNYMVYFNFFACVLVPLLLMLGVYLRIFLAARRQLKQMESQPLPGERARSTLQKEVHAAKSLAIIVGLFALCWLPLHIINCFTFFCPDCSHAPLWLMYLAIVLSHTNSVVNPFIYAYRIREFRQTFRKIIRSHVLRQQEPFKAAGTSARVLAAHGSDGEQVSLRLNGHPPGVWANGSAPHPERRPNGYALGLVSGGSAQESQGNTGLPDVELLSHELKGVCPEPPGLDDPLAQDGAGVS

Take `O=C(Nc1nc2ccccc2c2cn(-c3ccccc3)nc12)C(c1ccccc1)c1ccccc1`: the Activity at Adenosine receptor A2a came to 21%; in assay [1], 0%; in assay [2], 30%; in assay [3] it was 26%; in assay [6], 47%. Further, the results for the pKi on Adenosine receptor A1 and at Adenosine receptor A3 [5] were 5.83 and 8.05, respectively. The pEC50 on Adenosine receptor A3 [4] was 8.42.

For the compound `COc1ccc(-n2cc3c(n2)c(N(C(=O)c2ccccc2)C(=O)c2ccccc2)nc2ccccc23)cc1`, the Activity on Adenosine receptor A2a came to 7%; in assay [7], 11%; in [1], 25%; in assay [2], 28%; in assay [3], 2%; in assay [6], 84%. Moreover, the pEC50 at Adenosine receptor A3 [4] is 7.95. Also, the pKi at Adenosine receptor A3 [5] is 7.76.
